Test results taken from ChEMBL document CHEMBL4261499, “Chiral disubstituted piperidinyl ureas: a class of dual diacylglycerol lipase-α and ABHD6 inhibitors” (Medchemcomm, 2017).

Tests used:
[1] = biological target: T1, Monoacylglycerol lipase ABHD6 (Homo sapiens, UniProt Q9BV23); assay: Inhibition of recombinant human ABHD6 expressed in HEK293 cells by AmplifuTM red dye based fluorescence assay; format: cell-based
T1 sequence (Q9BV23 whole entry): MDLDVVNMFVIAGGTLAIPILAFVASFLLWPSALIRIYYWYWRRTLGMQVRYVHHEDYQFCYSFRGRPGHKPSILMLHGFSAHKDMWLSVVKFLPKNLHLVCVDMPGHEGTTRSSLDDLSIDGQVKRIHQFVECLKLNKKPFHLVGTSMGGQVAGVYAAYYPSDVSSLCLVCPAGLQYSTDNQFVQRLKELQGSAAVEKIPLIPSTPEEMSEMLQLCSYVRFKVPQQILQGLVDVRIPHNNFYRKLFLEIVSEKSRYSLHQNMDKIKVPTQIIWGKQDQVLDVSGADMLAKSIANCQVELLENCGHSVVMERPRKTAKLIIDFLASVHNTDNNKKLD
Summary of the method: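 Membranes from transiently transfected HEK293T cells expressing human ABHD6, 40 μg mL-1 final protein. Real-time coupled fluorescence assay with natural substrate 2-AG (25 μM). Glycerol released is detected via glycerol kinase, glycerol-3-phosphate oxidase and HRP (0.2 U mL-1 each), 0.125 mM ATP and 10 μM Amplifu Red. Assay contains 5% DMSO and 0.5% acetonitrile. pIC50 ± SEM.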

[2] = biological target: T2, Diacylglycerol lipase-alpha (Homo sapiens, UniProt Q9Y4D2); assay: Inhibition of recombinant human DAGLalpha expressed in HEK293 cells using PNP-butyrate as substrate pretreated for 20 to 30 mins followed by substrate addition measured every 60 secs for 20 mins by colorimetric method; format: cell-based
T2 sequence (Q9Y4D2 whole entry): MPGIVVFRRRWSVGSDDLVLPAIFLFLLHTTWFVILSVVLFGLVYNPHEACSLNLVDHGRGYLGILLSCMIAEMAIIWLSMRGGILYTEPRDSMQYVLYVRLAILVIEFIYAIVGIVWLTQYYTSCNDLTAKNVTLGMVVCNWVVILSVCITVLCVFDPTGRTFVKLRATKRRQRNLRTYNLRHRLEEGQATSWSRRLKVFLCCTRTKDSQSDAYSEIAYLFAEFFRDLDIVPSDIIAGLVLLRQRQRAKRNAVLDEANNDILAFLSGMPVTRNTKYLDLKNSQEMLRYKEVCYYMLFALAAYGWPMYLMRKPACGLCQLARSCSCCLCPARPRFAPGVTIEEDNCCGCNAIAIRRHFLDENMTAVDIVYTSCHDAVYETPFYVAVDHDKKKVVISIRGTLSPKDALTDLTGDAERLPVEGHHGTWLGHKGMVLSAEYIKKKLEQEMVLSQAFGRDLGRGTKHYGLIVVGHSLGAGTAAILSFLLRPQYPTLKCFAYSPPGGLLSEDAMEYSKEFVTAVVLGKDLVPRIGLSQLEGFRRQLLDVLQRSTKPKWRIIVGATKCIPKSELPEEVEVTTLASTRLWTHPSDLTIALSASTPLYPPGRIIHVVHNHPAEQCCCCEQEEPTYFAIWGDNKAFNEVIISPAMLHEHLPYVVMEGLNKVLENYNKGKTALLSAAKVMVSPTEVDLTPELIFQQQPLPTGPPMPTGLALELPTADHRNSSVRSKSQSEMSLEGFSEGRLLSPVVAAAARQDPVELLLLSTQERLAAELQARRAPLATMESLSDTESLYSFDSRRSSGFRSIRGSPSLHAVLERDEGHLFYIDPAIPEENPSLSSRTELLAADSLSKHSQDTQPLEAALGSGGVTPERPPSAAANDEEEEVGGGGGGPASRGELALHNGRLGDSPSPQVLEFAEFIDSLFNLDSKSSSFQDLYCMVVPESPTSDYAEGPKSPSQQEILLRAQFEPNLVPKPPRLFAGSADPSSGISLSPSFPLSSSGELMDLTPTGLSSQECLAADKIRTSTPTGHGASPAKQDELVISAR
Summary of the method: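 Membrane fraction from HEK293T cells transiently transfected with human DAGLα (PEI transfection, harvested at 72 h). Membranes used at 0.05 μg μL-1 final protein in 50 mM HEPES pH 7.2. Colorimetric readout of para-nitrophenylbutyrate hydrolysis. pIC50 ± SEM.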

[3] = biological target: T3, Monoacylglycerol lipase ABHD6 (Mus musculus) (UniProt Q8R2Y0); assay: Inhibition of MB064 labelling of ABHD6 in mouse brain homogenates at 10 uM pretreated for 30 mins followed by MB064 addition and measured after 20 mins by activity based protein profiling assay relative to control; format: tissue-based
T3 sequence (whole entry): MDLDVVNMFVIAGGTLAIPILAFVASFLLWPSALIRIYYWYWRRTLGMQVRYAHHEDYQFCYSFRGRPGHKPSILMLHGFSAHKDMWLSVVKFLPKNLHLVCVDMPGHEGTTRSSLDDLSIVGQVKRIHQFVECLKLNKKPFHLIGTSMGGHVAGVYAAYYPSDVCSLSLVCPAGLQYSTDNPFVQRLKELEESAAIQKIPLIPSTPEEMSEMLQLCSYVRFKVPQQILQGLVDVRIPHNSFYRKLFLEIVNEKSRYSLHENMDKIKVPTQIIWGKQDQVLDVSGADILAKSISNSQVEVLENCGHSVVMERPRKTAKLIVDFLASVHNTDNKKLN
Summary of the method: (§1)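 Mouse brain membrane proteome preincubated 30 min with inhibitor (10 μM), then labelled with MB064 probe (0.25 μM, 20 min). Readout by gel-based competitive ABPP. Band intensities corrected for protein loading per lane from Coomassie staining. Means ± SEM, n = 3.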

[4] = biological target: T4, Diacylglycerol lipase-alpha (Mus musculus) (UniProt Q6WQJ1); assay: Inhibition of MB064 labelling of DAGLalpha in mouse brain homogenates at 10 uM pretreated for 30 mins followed by MB064 addition and measured after 20 mins by activity based protein profiling assay relative to control; format: tissue-based; summary of the method: as §1
T4 sequence (whole entry): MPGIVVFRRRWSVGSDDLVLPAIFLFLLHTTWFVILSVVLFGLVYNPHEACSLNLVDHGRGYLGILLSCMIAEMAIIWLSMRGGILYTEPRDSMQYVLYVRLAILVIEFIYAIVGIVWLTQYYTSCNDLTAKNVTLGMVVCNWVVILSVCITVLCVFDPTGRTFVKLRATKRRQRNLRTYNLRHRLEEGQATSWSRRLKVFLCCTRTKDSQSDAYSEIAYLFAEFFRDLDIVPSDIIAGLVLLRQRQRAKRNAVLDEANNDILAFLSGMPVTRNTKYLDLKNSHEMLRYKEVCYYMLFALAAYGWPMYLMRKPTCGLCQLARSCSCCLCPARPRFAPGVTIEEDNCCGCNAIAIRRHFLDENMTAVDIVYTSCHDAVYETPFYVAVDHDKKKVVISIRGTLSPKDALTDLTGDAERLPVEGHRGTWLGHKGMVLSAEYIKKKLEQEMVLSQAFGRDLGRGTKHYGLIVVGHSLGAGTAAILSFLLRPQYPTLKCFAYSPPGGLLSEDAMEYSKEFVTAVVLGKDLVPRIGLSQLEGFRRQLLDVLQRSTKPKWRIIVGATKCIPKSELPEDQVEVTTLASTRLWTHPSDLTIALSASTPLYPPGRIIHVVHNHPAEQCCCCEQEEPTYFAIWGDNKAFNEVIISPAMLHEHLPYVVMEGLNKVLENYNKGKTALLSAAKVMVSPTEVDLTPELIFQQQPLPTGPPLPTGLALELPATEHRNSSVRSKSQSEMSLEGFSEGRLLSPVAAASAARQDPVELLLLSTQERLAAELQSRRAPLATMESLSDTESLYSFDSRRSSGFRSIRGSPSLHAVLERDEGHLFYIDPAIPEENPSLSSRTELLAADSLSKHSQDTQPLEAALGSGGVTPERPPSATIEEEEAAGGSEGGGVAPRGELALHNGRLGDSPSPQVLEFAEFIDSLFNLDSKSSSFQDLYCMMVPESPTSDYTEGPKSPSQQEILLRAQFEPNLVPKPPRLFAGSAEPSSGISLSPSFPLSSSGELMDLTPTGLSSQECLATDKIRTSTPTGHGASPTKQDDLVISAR

Compound | IC50 [1] | IC50 [2] | inhibition [3] | inhibition [4]
O=C(N1CC=C[C@@H](O)[C@H]1COCc1ccccc1)n1cc(-c2ccc(-c3ccccc3)cc2)nn1 | 251 nM | > 10000 nM | 83% | 18%
O=C(N1CC=C[C@@H](O)[C@@H]1COCc1ccccc1)n1cc(-c2ccc(-c3ccccc3)cc2)nn1 | 794 nM | > 10000 nM | 18% | 6%
O=C(N1CCC=C[C@H]1Cc1ccccc1)n1cc(-c2ccc(-c3ccccc3)cc2)nn1 | 25.1 nM | 79.4 nM | 90% | 83%
O=C(N1CCC=C[C@@H]1Cc1ccccc1)n1cc(-c2ccc(-c3ccccc3)cc2)nn1 | 2.51 nM | 0.794 nM | 96% | 99%
O=C(N1C[C@H](O)C=C[C@@H]1COCc1ccccc1)n1cc(-c2ccc(-c3ccccc3)cc2)nn1 | 5.01 nM | 25.1 nM | 95% | 87%
O=C(N1CCC=C[C@@H]1COCc1ccccc1)n1ccc(-c2ccc(-c3ccccc3)cc2)n1 | > 10000 nM | > 10000 nM | -3% | 
O=C(N1C[C@H](O)C=C[C@H]1COCc1ccccc1)n1cc(-c2ccc(-c3ccccc3)cc2)nn1 | 316 nM | > 10000 nM | 50% | 5%
O=C(Oc1ccc([N+](=O)[O-])cc1)N1CCC=C[C@@H]1COCc1ccccc1 | > 10000 nM | > 10000 nM |  | 
O=C(N1C[C@H](O)C=C[C@@H]1Cc1ccccc1)n1cc(-c2ccc(-c3ccccc3)cc2)nn1 | 3.16 nM | 15.8 nM | 96% | 92%
O=C(N1CCC=C[C@@H]1COCc1ccccc1)n1cnc(-c2ccc(-c3ccccc3)cc2)n1 | > 10000 nM | > 10000 nM |  | 0%
O=C(N1CCC=C[C@@H]1COCc1ccccc1)n1cnc(-c2ccc(Br)cc2)c1 | > 10000 nM | > 10000 nM |  | -9%
O=C(N1CCCC[C@@H]1Cc1ccccc1)n1cc(-c2ccc(-c3ccccc3)cc2)nn1 |  |  | 95% | 99%
O=C(N1CCC=C[C@H]1COCc1ccccc1)n1cc(-c2ccc(-c3ccccc3)cc2)nn1 | 100 nM | 1260 nM | 84% | 30%
O=C(N1CCC=C[C@@H]1COCc1ccccc1)n1cnc(-c2ccc(-c3ccccc3)cc2)c1 | > 10000 nM | > 10000 nM |  | 
O=C(N1CCC=C[C@@H]1COCc1ccccc1)n1ccc(-c2ccc(Br)cc2)n1 | > 10000 nM | > 10000 nM | -3% | -3%
